Drawing on PubChem BioAssay AID624290 (Broad Institute, 2012), this text covers activity change, negative = inhibition and AC50 for 13 compounds.

The nature of assay [1]: TRPM1 promoter luciferase signal reduction, dose response, MITF inhibitor project, cell-based, SK-MEL-5, dry powder samples, set 2 (AID 624290). To be noted: SK-MEL-5 TRPM1-promoter luciferase reporter, 24 h; at 35 µM (top of the series). In a few lines: (§1)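 material = SK-MEL-5 TRPM1-promoter luciferase reporter cells | timing = compound pinned one day after plating, 24 h exposure at 37 °C | signal = luciferase luminescence with SteadyGlo reagent, 5 min room-temperature incubation | evaluation = luminescence change reflecting TRPM1 promoter activity, decrease as inhibition | benchmarks = parthenolide as positive control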
A general note: In a reporter assay the amount or activity of a reporter protein is the signal.

Assay [2] concerns SK-MEL-5 TRPM1-promoter luciferase reporter, 24 h. The description is as above. In a few lines: as §1

Calls of active or inactive are those of the source.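 Rule for the calls: active = compounds dimming the MITF-driven luciferase signal, with fitted AC50 at most twice the top tested dose; inconclusive = flat curves with moderate signal drop, or poor-quality fits; inactive = the rest.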

As to `O=C(NC1=C(N2CCCCC2)C(=O)c2ccccc2C1=O)c1ccc(Br)cc1`, in assay [1], the activity change, negative = inhibition is -0.221% (inactive). Regarding `COc1ccc(C2=C(NC(=O)c3ccccc3OC)C(=O)c3ccccc3C2=O)cc1`, the concentration at half-maximal activity (AC50) in assay [2] was 25.4 µM.

As to `CC(=O)NC1=C(c2ccc3c(c2)oc2ccccc23)C(=O)c2ccccc2C1=O`, the concentration at half-maximal activity (AC50) in assay [2] is 1.04 µM. On to `COc1ccc(C(=O)NC2=C(c3ccc(OC(F)(F)F)cc3)C(=O)c3ccccc3C2=O)cc1`, for which, in assay [2], the AC50 is 34.1 µM.

As for `COc1ccc(C2=C(N)C(=O)c3ccccc3C2=O)cc1`, the AC50 in assay [2] was 35.1 µM. Take `Cc1nc2ccccc2n1/N=C/c1ccc([N+](=O)[O-])s1`: the AC50 in assay [2] is 1.98 µM.

Consider `CCN1CCN(C2=C(NC(=O)c3ccc(Br)cc3)C(=O)c3ccccc3C2=O)CC1`, for which, in assay [2], the AC50 was 0.433 µM.

In the case of `COc1cccc(-c2cc(C(=O)NC3=C(Cl)C(=O)c4ccccc4C3=O)ccc2OC)c1`, the AC50 in assay [2] is 2.5 µM. The same measure, in the same setting: next, `NC1=CC(=O)c2ccccc2C1=O`: 1.1 µM; `C=CCNC1=C(N(C)C(C)=O)C(=O)c2ccccc2C1=O`: 0.0779 µM; `COc1ccc(C2=C(NC(=O)c3cccc(Cl)c3)C(=O)c3ccccc3C2=O)cc1`: 15.1 µM.

On to `O=C(NC1=C(c2ccc(OC(F)(F)F)cc2)C(=O)c2ccccc2C1=O)c1ccccc1`, for which the AC50 in assay [2] was 16.6 µM.

With `O=C1C=C(Nc2ccccc2)C(=O)c2ccccc21`, the AC50 in assay [2] is 4.03 µM.

One may read the AC50 as the concentration at which the activity in the assay is half-maximal.
